M4 ag: CHRM4 agonism in calcium assay; P08173; CHO-K1 hM4/Gqi5, Fluo-8 calcium fluorescence; vehicle 0%, full acetylcholine response 100%; activation, % at 3 µM; 360,000 tested, 0.14% active; AID 624127;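 active = activation above the run mean over all test wells plus 3 SD, cut at about 32% in these data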;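 also: peak over basal fluorescence ratio per well then scaled between controls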
TAAR1 antag: human TAAR1 antagonism; Q96RJ0; CHO RD-HGA16 TAAR1, Fluo-8 calcium fluorescence, antagonist; inhibition, % at 3 µM; 360,000 tested, 1.5% active; AID 624466;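 active = inhibition above a per-plate cutoff, the mean inhibition of test compounds on that plate plus 3 SD, cut at about 49% in these data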
Target sequence (Q96RJ0 whole entry, looked up): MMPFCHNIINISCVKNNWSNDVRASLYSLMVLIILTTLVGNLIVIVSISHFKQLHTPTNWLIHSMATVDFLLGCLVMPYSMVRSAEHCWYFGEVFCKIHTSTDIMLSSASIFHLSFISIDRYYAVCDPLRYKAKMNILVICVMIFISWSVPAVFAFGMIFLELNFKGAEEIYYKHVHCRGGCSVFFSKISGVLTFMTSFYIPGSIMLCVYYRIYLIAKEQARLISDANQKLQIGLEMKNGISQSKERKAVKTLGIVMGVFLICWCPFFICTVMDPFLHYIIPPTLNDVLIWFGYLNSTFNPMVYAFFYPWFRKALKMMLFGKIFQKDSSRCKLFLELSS
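test system = CHO RD-HGA16 cells bearing hTAAR1 | replication = singlicate | controls = DMSO-only wells and EC80 β-PEA-stimulated wells | reagent = EC80 β-phenethylamine stimulus | read-out basis = percent inhibition of PEA-evoked calcium signal, max/basal emission ratio | schedule = seeding 17-24 h prior, 75-min 37 °C, 30-min RT dye loading | signal = kinetic Fluo-8 calcium fluorescence measurement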
CHRM4 antagonist: blocks acetylcholine activation of human M4 receptor | AID 624125 | CHO-hM4 cells, ACh EC80, Fluo-8 calcium fluorescence | inhibition, % at 3 µM | 360,000 tested, 0.73% active | P08173;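 active = inhibition above its plate's cutoff, the mean inhibition of sample wells plus 3 SD, cut at about 27% in these data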
TAAR1 agonist: human TAAR1 agonism; CHO RD-HGA16 TAAR1, Fluo-8 calcium fluorescence; vehicle wells 0%, saturating PEA agonist 100%; Q96RJ0; activation, % at 3 µM; 360,000 tested, 0.99% active; AID 624467;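 active = activation above the mean activation of all test compounds in the run plus 3 SD, cut at about 38% in these data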
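test system = CHO RD-HGA16 cells carrying human TAAR1 plus Gα16 | schedule = 17-24 h seeding, 75 min 37 °C dye, 30 min RT | compound dosing = 3 µM single concentration | control set = DMSO and PEA EC100 | replicates = n 1 | signal = Fluo-8 fluorescence, 5 s baseline then 140 s kinetic read | measure = percent activation vs PEA EC100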
M4 PAM: potentiates acetylcholine response at human M4 receptor. CHO-K1 hM4/Gqi5, Fluo-8 calcium fluorescence, ACh EC20; 0% = ACh EC20, 100% = maximal ACh. P08173. 360,000 tested, 0.4% active. activation, % at 3 µM;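 active = activation above its plate's cutoff, the mean activation of sample wells plus 3 SD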
TAAR1 ag conf: confirmation of human TAAR1 agonists; shares compounds with TAAR1 agonist; activation, % at 3 µM; 2,400 tested, 82% active; AID 651783; CHO RD-HGA16 TAAR1, Fluo-8 calcium fluorescence; scaled: DMSO 0%, maximal phenethylamine 100%;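 active = activation above a cutoff set at the run's mean compound activation plus 3 SD, cut at about 39% in these data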
Ga16 nonsel ag: counter-screen for TAAR1 agonists: nonselective agonists in parental cells. activation, % at 3 µM. shares compounds with TAAR1 agonist. CHO-Ga16 parental, Fluo-8 calcium fluorescence; normalized to maximal ATP response, DMSO zero. 2,400 tested, 50% active;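 active = activation above the run cutoff, the mean activation over all tested wells plus 3 SD, cut at about 12% in these data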
TAAR1 desensitize: TAAR1 response desensitization, agonist counter-screen. 2,400 tested, 46% active. inhibition, % at 3 µM. CHO RD-HGA16 hTAAR1, Fluo-8 calcium, beta-PEA response inhibition. shares compounds with TAAR1 agonist. AID 651951;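 active = inhibition above the run cutoff, the mean inhibition of all test compounds plus 3 SD, cut at about 49% in these data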;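 also: beta-PEA stimulus applied at its EC80; loss of beta-PEA calcium signal after compound pretreatment read as receptor desensitization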
Ga16 nonsel ant: nonselective Ga16 antagonist in TAAR1 agonist counter-screen; shares compounds with TAAR1 agonist; CHO-Ga16 ATP-induced calcium, Fluo-8 fluorescence; inhibition, % at 3 µM; 2,400 tested, 39% active; AID 651952;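 active = inhibition above the plate's mean compound inhibition plus 3 SD, computed per plate, cut at about 22% in these data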
Numbers stand for hits; 0 = inactive; - = not tested or not shown. This is a sample that favours compounds with a hit; in the whole collection about 3% have one here.

SMILES	M4 ag	TAAR1 antag	CHRM4 antagonist	TAAR1 agonist	M4 PAM	TAAR1 ag conf	Ga16 nonsel ag	TAAR1 desensitize	Ga16 nonsel ant
COC(=O)C1=C(C)N(Cc2ccccc2C(F)(F)F)C(=NCC2CC2)NC1CCc1ccccc1 (stereo unspecified)	-	0	-	0	-	-	-	-	-
CN1C(=O)c2c(C(=O)Nc3ccc(Oc4ccncc4)cc3)[nH]c(-c3ccccc3)c2C1=O	0	0	0	0	0	-	-	-	-
CN(c1cccnc1)c1ccc(NC(=O)Cc2c[nH]c3ccccc23)cc1Br	-	0	-	0	-	-	-	-	-
O=C(O)c1ccc(-c2ccc(/C=N/Nc3ccc([N+](=O)[O-])cc3)o2)cc1	0	82	0	131	0	86	66	88	70
CCN(CC)C(=O)C1=C(C)N(Cc2ccc(C(C)(C)C)cc2)C(=O)C(CC(=O)NCC2CCCCC2)C1 (stereo unspecified)	0	0	0	0	0	-	-	-	-
O=C(Nc1ccc(C(F)(F)F)cc1)C1CCCCN1S(=O)(=O)c1ccccc1 (stereo unspecified)	0	0	0	0	0	-	-	-	-
CN(C)c1ccc(/C=C2\SC(=S)N(Nc3ncc(C(F)(F)F)cc3Cl)C2=O)cc1	0	87.3	34.8	122.6	0	76.1	121.6	77.2	90.2
Cc1ccc(NS(=O)(=O)c2ccc(C(=O)OCC(=O)Nc3cc(C)on3)cc2)cc1	0	0	0	72.1	0	72.0	34.9	50.3	37.3
Cc1cccc(C(=O)NC(=S)NNC(=O)COc2ccc(Cl)cc2)c1	0	53	0	99	0	104	84	76	53
COc1ccccc1C(=O)NC(=S)NNC(=O)c1sc2ccccc2c1Cl	0	74	0	117	0	166	124	106	87
CC1=NN(/C(=N\c2nnc(C)s2)Nc2ccccc2)[C@H](c2cccc3ccccc23)S1	0	0	0	70.1	0	47.2	0	0	0
Cn1cnnc1SCC(=O)Nc1ccc2nc(SCc3ccccc3)sc2c1	0	0	0	43.8	0	48.1	20.8	0	25.2
O=S(=O)(NCCc1ccccc1)c1ccc(F)cc1	0	64	0	73	0	86	0	80	0
CCCC(=O)OC[C@H]1CN(C2CCCC2)S(=O)(=O)c2c(Oc3ccc(C(C)(C)C)cc3)cccc2O1	-	0	-	0	-	-	-	-	-
CCOC(=O)[C@]12CCCC=C1N(Cc1ccc3c(c1)OCO3)C(=O)[C@H](CC(=O)NCCc1ccccc1OC)C2	0	0	0	74.5	0	75.2	0	69.4	0
O=C(N[C@H](Cc1ccccc1)C(=O)O)[C@H]1O[C@@H](n2ccc(=O)[nH]c2=O)[C@H](O)[C@@H]1O	-	0	-	0	-	-	-	-	-
COc1ccc(C(=O)NCC(c2ccco2)N2CCOCC2)cc1 (stereo unspecified)	0	0	0	0	0	-	-	-	-
O=C(CN1CCCC1)NC(=O)NC1CCCC1	0	0	0	0	0	-	-	-	-
CCN1CCN(c2cc(SC(C)C)nc(-c3ccc(OC)cc3)n2)CC1	0	0	0	46	0	74	19	0	0
CCCCCCn1c(=O)[nH]c2nc3cc(N)ccc3nc2c1=O	-	57	-	118	-	95	96	68	67
CCOC(=O)[C@]12CCCC=C1N(CCC1=CCCCC1)C(=O)[C@H](CC(=O)NCCc1ccccc1OC)C2	0	0	0	58.2	0	74.7	0	60.0	0
CSc1nc(-c2ccc(Cl)cc2)nn1S(=O)(=O)c1ccc(Cl)cc1	0	0	0	0	0	-	-	-	-
COc1ccc(OC)c(NC(=O)N2CCc3ccccc3C2)c1	0	0	0	43.5	0	56.6	0	0	0
O=[N+]([O-])c1ccc(S(=O)(=O)NNC(=S)NCCc2ccccc2)cc1	0	0	0	52.5	0	56.1	0	0	0
Cc1ccc2c(c1)c(C1=c3ccccc3=NC1=O)c(O)n2C	0	0	0	63.3	0	39.2	16.2	0	25.2
SMILES	M4 ag	TAAR1 antag	CHRM4 antagonist	TAAR1 agonist	M4 PAM	TAAR1 ag conf	Ga16 nonsel ag	TAAR1 desensitize	Ga16 nonsel ant
Cc1cc(C)cc(CN2CCC(Oc3ccc(C(=O)N4CCCC4)cc3)CC2)c1	0	0	0	0	0	-	-	-	-
O=C(N/N=C/c1cccnc1)c1ccccc1OCc1cccc(Br)c1	0	0	0	0	0	-	-	-	-
CCOc1cc(/C=C2\SC(=S)N(NS(=O)(=O)c3ccccc3)C2=O)ccc1O	0	0	0	0	0	-	-	-	-
O=C1/C(=C\c2cc(Cl)c(O)c(Cl)c2)SC(=S)N1Cc1ccccc1	0	97.2	0	110.9	0	187.7	258.1	107.1	106.2
C[C@@H]1CN([C@@H](C)CO)C(=O)CCCn2nncc2CO[C@H]1CN(C)Cc1ccc(O)cc1	-	0	-	0	-	-	-	-	-
CC(C)Cc1ccc(C(C)C(=O)Nc2nccs2)cc1 (stereo unspecified)	34	74	30	105	0	103	50	81	50
FC(F)Oc1ccccc1NC(=S)NCCc1ccccc1	0	0	0	51	0	77	0	0	0
Cc1ccc(Cl)c2sc(NC(=O)C3=COCCO3)nc12	0	0	0	61	0	0	20	0	0
C=CCN1C(=O)c2n[nH]c(C(C)C)c2C1c1ccccc1 (stereo unspecified)	-	0	-	0	-	-	-	-	-
O=C(N[C@@H]1CC[C@@H](CCNS(=O)(=O)c2ccc(Cl)cc2)O[C@@H]1CO)c1cccnc1	0	0	0	0	0	-	-	-	-
C[C@H]1CN(C(=O)OC(C)(C)C)CCN1c1ccc(N2CC[C@@H](O)C2)c(C#N)c1	-	0	-	0	-	-	-	-	-
NS(=O)(=O)c1ccc(CCNC(=O)c2ccncc2)cc1	0	0	0	0	0	-	-	-	-
Cc1onc(-c2ccccc2)c1C(=O)NN=Cc1cc(Cl)cc(Cl)c1O	-	0	-	0	-	-	-	-	-
COCCN(CCOC)Cc1cc(=O)oc2ccc3ccccc3c12	0	0	0	0	0	-	-	-	-
COc1cc(C)c(NC(=O)C(=S)NCCc2ccccc2)cc1C	0	79	0	66	0	92	0	85	0
Cc1ccc(NS(=O)(=O)c2ccc(NC(=O)C(C)Sc3ccc(Cl)cc3)cc2)c(C)c1 (stereo unspecified)	0	0	0	51	0	0	0	0	26
Cc1ccccc1CC(=O)N1CCC(CCC(=O)NC2CC2)CC1	0	0	0	0	0	-	-	-	-
CC(c1ccccc1C(O)c1ccccc1)N(C)C (stereo unspecified)	0	0	0	0	0	-	-	-	-
CCc1ccc(C2CC3C(CN2S(=O)(=O)c2ccc(C)cc2)C(=O)CC(c2ccc(CC)cc2)N3S(=O)(=O)c2ccc(C)cc2)cc1 (stereo unspecified)	0	0	0	0	0	-	-	-	-
